For data set [1], the system named is HepG2. Briefly: Cytotoxicity in human HepG2 cells assessed as effect on cell viability up to 25 uM incubated for 48 hrs by CellTiter-Glo luminescent cell viability assay. It is filed as cell-based. Conditions: hepg2, 48 h. Summed up:
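Cell viability measured by CellTiter-Glo luminescence, quantifying ATP as an indicator of viable cells.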

The test system of data set [2] is Mus musculus. Briefly: Anti-fibrotic activity in C57BL/6 mouse model of unilateral ureter obstruction-induced kidney inflammation and fibrosis assessed as reduction in FN1 mRNA expression at 3 mg/kg, ip dosed daily for 7 days by real-time qPCR analysis. It counts as functional, organism-based. Conditions: time 7.0 day. The method, boiled down:
(§1)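 Mice with unilateral ureter obstruction to induce kidney inflammation and fibrosis, given compound or vehicle intraperitoneally. Ligated (UUO) and contralateral kidneys taken at day 7. Fibrosis read by AZAN and Sirius Red staining, with Sirius Red imaged under bright and polarized light. Macrophages detected by F4/80 staining, quantified as positive area. Col1a1, FN1, TNFα and Ccl2 mRNA measured in whole-kidney homogenates by real-time qRT-PCR normalized to GAPDH.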

A short description of data set [3]: T>IC50 in Swiss CD-1 mouse at 3 mg/kg, po administered as single dose by LC-MS analysis. It is filed as ADME, organism-based. Conditions: in vivo. The method, boiled down:
(§2)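 Male Swiss CD-1 mice received a single oral dose of 3 mg/kg in 1% methylcellulose/Tween80 (99:1); nine mice treated, three vehicle controls, three mice per time point. Serum analyzed by LC-MS for concentration–time profile.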

Data set [4] concerns the target T1, Polyunsaturated fatty acid lipoxygenase ALOX12 (Homo sapiens) (UniProt P18054).
T1 sequence (whole entry): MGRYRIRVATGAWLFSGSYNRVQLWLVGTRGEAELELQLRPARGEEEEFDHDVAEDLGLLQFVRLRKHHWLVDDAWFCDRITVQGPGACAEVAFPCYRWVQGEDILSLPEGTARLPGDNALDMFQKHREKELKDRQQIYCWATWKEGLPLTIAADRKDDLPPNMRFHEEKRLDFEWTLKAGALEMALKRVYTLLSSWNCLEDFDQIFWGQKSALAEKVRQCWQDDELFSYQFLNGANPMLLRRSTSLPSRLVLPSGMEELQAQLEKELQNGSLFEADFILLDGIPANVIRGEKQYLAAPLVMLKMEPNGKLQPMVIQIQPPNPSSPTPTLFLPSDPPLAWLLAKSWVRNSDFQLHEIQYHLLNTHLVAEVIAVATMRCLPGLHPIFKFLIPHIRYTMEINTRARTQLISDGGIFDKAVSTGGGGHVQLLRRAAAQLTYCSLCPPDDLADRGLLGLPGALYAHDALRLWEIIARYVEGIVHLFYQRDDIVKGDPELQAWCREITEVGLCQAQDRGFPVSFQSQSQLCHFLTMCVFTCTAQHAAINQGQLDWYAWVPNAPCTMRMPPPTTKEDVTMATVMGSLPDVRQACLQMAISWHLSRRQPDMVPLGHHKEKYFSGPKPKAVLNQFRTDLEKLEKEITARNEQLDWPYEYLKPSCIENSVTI
Briefly: Activation of 12-LOX in human PMNL pre-incubated for 15 mins before addition of AA and A23187 and measured after 10 mins by HPLC/UV assay. Conditions: filed as activator, time 25.0 min.

A short description of data set [5]: Metabolic stability in rat liver microsomes assessed as compound remaining after 60 mins. It counts as ADME, Microsome. Conditions: read-out: Stabilty. Summed up: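 Compound incubated with rat liver microsomes for 60 min; percent parent compound remaining determined; n ≥ 3.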
(Microsomes from liver hold many membrane-bound enzymes, among them those of drug oxidation.)

In data set [6] the target is T2, Bifunctional epoxide hydrolase 2 (Homo sapiens, UniProt P34913).
T2 sequence (P34913 whole entry): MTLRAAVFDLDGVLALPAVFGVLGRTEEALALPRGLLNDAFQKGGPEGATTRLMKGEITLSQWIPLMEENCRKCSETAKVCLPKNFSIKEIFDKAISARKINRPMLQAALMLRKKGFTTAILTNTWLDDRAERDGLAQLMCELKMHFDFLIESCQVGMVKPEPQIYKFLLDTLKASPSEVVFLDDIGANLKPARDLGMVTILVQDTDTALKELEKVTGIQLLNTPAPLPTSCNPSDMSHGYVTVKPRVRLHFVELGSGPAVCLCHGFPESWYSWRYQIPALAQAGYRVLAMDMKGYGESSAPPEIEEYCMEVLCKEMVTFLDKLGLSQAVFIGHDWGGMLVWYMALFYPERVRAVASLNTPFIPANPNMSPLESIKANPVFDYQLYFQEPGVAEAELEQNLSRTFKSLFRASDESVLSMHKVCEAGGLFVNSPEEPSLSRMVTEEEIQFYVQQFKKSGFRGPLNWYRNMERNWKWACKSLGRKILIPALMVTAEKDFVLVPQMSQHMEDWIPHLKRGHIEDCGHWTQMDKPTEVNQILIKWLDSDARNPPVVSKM
Briefly: Inhibition of human sEH (1 to 555 residues) expressed in Escherichia coli BL21-(DE3) using PHOME substrate incubated for 30 to 45 mins by fluorescence based assay.

Data set [7] concerns Mus musculus. As to the kind of experiment: Anti-fibrotic activity in C57BL/6 mouse model of unilateral ureter obstruction-induced kidney inflammation and fibrosis assessed as inhibition of tubulo-interstitial fibrosis by measuring reduced blue staining of collagen fibers in AZAN-stained sections at 3 mg/kg, ip dosed daily for 7 days by AZAN trichrome staining method. It is filed as functional, organism-based. Conditions: time 7.0 day. The method, boiled down:
as §1

The subject of data set [8] is Mus musculus. Briefly: Anti-fibrotic activity in C57BL/6 mouse model of unilateral ureter obstruction-induced kidney inflammation and fibrosis assessed as reduction in macrophage infiltration into the obstructed kidney at 3 mg/kg, ip dosed daily for 7 days by F4/80 antibody staining based assay. It counts as functional, organism-based. The following applies: time 7.0 day. The method, boiled down: as §1

Data set [9] is described as follows: Cmax in Swiss CD-1 mouse at 3 mg/kg, po administered as single dose by LC-MS analysis. It counts as ADME, organism-based. Further details: route oral, dose 3 mg/kg. Conditions: in vivo. Summed up: as §2
A short description of data set [10]: Half life in Swiss CD-1 mouse at 3 mg/kg, po administered as single dose by LC-MS analysis. The following applies: in vivo. It is filed as ADME, organism-based. Summed up:
as §2

A short description of data set [11]: Tmax in Swiss CD-1 mouse at 3 mg/kg, po administered as single dose by LC-MS analysis. It is filed as ADME, organism-based. Conditions: in vivo. The method, boiled down: as §2
In data set [12] the test system is Mus musculus. As to the kind of experiment: Anti-fibrotic activity in C57BL/6 mouse model of unilateral ureter obstruction-induced kidney inflammation and fibrosis assessed as reduction in Col1a1 mRNA expression at 3 mg/kg, ip dosed daily for 7 days by real-time qPCR analysis. It counts as functional, organism-based. Conditions: time 7.0 day. The method, boiled down:
as §1

Data set [13] relates to Mus musculus. As to the kind of experiment: Anti-fibrotic activity in C57BL/6 mouse model of unilateral ureter obstruction-induced kidney inflammation and fibrosis assessed as inhibition of tubulo-interstitial fibrosis by measuring reduced fibrillar collagen at 3 mg/kg, ip dosed daily for 7 days by Sirius red staining method. It is filed as functional, organism-based. The following applies: time 7.0 day. The method, boiled down: as §1

The values that follow come from ChEMBL document CHEMBL4725418, “Design, Synthesis, and Structure-Activity Relationship Studies of Dual Inhibitors of Soluble Epoxide Hydrolase and 5-Lipoxygenase” (J Med Chem, 2020).

Each structure is given as a SMILES string. Active and inactive are the calls of the source. The rule behind the calls is not given here.

Take `C[C@H](C#Cc1cccc(C(=O)NCCC(c2ccc(F)cc2)c2ccc(F)cc2)c1)N(O)C(N)=O`: the Activity result in data set [1] is “Non-Toxic”. Besides, the outcome in data set [2], in data set [4], in [7], in data set [8], in data set [12] and in data set [13] was Active. Besides, the “T>IC50” value in data set [3] amounted to 3 h. In addition, the remaining at 1 h in data set [5] stood at 50%. The compound also displayed a half-maximal inhibitory concentration (IC50) in data set [6] of 1.2 nM. Further, the Cmax in data set [9] is 700 nM. Besides, the half-life in [10] is 1.3 h. Also, the time to peak (Tmax) in data set [11] is 1 h.

The term IC50 denotes the concentration at which inhibition is half-maximal. A lower IC50 goes with higher potency. As a reminder, the Cmax is the maximum level reached in the sampled fluid or tissue. Broadly, the half-life is the time in which the quantity being followed falls by half. A lower half-life goes with fast loss. One may read the Tmax as the time from dosing to the highest level.
